# Square brackets hold non-standard residues; d marks the D form. Peptide text beside a SMILES is read from it. * marks the point of attachment. Tyr(Nα,Nα-allyl2) = C=CCN(CC=C)[C@@H](Cc1ccc(O)cc1)C(=O)*; Aib = CC(C)(N)C(=O)O
# Columns and labels:
# [1] = target: Delta-type opioid receptor (Homo sapiens) (UniProt P41143); test: Evaluation for the ability of delta opioids to protect the [3H]DAMGO binding site from alkylation; conditions: Bos taurus
# Method in brief: (§1)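 Protection assay on TPCK-pretreated calf striatal membranes. Membranes were preincubated with 100 nM protecting opioid in 50 mM Tris-HCl pH 7.5 for 30 min at 37 °C. The disulfide ligand (40 or 80 nM) was then added for 2 min at 37 °C in 2 mL. After four centrifugal washes, 0.25 nM [3H]DAMGO binding was measured. Results are % of untreated control; mean ± SE, three experiments in triplicate.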
# [2] = target: Mu-type opioid receptor (Bos taurus, UniProt P79350); test: Evaluation for the inhibition of mu opioid binding to bovine striatal membranes by the affinity ligand 0.25 nM [3H]DAMGO radiolabeled opioid; design: species or system Striatum, Membrane
# Chain of Mu-type opioid receptor (P79350 whole entry): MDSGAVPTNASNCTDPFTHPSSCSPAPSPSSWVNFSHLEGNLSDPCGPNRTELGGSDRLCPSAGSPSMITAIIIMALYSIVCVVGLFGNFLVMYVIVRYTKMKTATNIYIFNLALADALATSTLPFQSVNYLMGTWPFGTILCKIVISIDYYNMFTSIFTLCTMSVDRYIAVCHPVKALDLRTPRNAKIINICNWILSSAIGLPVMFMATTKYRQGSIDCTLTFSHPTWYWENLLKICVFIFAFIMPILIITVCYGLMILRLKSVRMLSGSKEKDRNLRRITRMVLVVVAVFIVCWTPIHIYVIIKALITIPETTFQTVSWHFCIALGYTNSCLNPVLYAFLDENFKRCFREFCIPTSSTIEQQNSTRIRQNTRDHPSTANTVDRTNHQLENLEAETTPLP
# Method in brief: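 Competition binding on bovine striatal membranes: twelve compound concentrations with radioligand in 1 mL of 50 mM Tris-HCl pH 7.5 at 25 °C, with 5 mM MgCl2 and 0.1 mM PMSF. Incubation was 60 min for [3H]DAMGO and [3H]U69,593 and 4 h for [3H]pCl-DPDPE. […] Filtration used PEI-soaked filters for the κ and δ ligands. Mean IC50 ± SE, three experiments.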
# [3] = target: Mu-type opioid receptor (Bos taurus) (UniProt P79350); test: Effect of DTT on Wash-Resistant Inhibition of [3H]DAMGO by 10 nM
# Chain of Mu-type opioid receptor (Bos taurus) (P79350 whole entry): as above
# Method in brief: (§2)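 They were then given 40 mM DTT for 10 min at 4 °C in 2 mL of 50 mM Tris-HCl pH 7.5, followed by four centrifugal washes. […] Results are % of control without ligand or DTT; mean ± SE, three experiments in triplicate.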
# [4] = target: Kappa-type opioid receptor (Homo sapiens) (UniProt P41145); test: Evaluation for the ability of kappa opioids to protect the [3H]-DAMGO binding site from alkylation; conditions: Bos taurus; method in brief: as §1
# Chain of Kappa-type opioid receptor (Homo sapiens) (P41145 whole entry): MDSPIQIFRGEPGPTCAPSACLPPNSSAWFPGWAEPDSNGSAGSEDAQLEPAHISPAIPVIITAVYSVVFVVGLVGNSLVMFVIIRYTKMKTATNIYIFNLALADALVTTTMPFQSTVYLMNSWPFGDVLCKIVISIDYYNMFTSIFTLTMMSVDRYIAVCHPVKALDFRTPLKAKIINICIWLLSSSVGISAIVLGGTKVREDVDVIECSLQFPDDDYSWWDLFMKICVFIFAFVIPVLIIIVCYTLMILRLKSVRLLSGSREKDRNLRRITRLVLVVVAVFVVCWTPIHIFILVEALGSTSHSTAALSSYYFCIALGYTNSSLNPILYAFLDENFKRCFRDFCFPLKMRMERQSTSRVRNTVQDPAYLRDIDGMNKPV
# [5] = target: Mu-type opioid receptor (Bos taurus) (UniProt P79350); test: Evaluation for the ability of mu opioid to protect the [3H]DAMGO binding site from alkylation
# [6] = target: Mu-type opioid receptor (Bos taurus) (UniProt P79350); test: Effect of DTT on Wash-Resistant Inhibition of [3H]DAMGO at 10 nM of the compound; method in brief: as §2
# [7] = target: Mu-type opioid receptor (Bos taurus) (UniProt P79350); test: Evaluation for the ability of mu opioids to protect the [3H]DAMGO binding site from alkylation; method in brief: as §1
# Chain of Delta-type opioid receptor (Homo sapiens) (P41143 whole entry): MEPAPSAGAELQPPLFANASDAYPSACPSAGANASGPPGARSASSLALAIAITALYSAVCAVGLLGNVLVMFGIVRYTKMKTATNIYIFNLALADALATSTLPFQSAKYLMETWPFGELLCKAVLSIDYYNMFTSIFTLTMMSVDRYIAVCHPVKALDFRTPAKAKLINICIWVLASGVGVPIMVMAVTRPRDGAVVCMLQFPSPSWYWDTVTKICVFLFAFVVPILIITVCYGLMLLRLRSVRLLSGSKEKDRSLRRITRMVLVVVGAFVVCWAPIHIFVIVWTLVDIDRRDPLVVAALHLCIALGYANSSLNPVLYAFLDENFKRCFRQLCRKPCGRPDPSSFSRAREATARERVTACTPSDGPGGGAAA
Structure (SMILES),IC50 [2],Activity [5],further results
O=C(CSSCC(=O)N[C@@]12CCC(=O)[C@@H]3Oc4c(O)ccc5c4[C@@]31CCN(CC1CC1)[C@@H]2C5)N[C@@]12CCC(=O)[C@@H]3Oc4c(O)ccc5c4[C@@]31CCN(CC1CC1)[C@@H]2C5,3.29 nM,–,Activity [1]: 25; inhibition [3]: 63%; Activity [4]: 30
Oc1ccc2c3c1O[C@H]1c4[nH]c5ccccc5c4C[C@@]4(O)[C@@H](C2)N(CC2CC2)CC[C@]314,–,25,–
CN1CC[C@]23c4c5ccc(O)c4O[C@H]2[C@@H](O)C=C[C@H]3[C@H]1C5,–,67,–
"C=CCN(CC=C)[C@@H](Cc1ccc(O)cc1)C(=O)NC(C)(C)C(=O)NC(C)(C)C(=O)N[C@@H](Cc1ccccc1)C(=O)N[C@@H](CC(C)C)C(=O)O ({Tyr(Nα,Nα-allyl2)}-[Aib][Aib]FL-OH)",–,24,–
CN1CC[C@]23c4c5ccc(O)c4O[C@H]2C(=O)CC[C@@]3(NC(=O)CSSCC(=O)N[C@@]23CCC(=O)[C@@H]4Oc6c(O)ccc7c6[C@@]42CCN(C)[C@@H]3C7)[C@H]1C5,0.4 nM,–,inhibition [6]: 50%; Activity [7]: 25

# — ChEMBL document CHEMBL1127738, “14 alpha,14' beta-[Dithiobis[(2-oxo-2,1-ethanediyl)imino]]bis (7,8-dihydromorphinone) and 14 alpha,14' beta-[dithiobis[(2-oxo-2,1- ethanediyl)imino]]bis[7,8-dihydro-N-(cyclopropylmethyl)normorphinone]: chemistry and opioid binding properties” (J Med Chem, 1994)
